Published values from different studies.
Protocols differ between the studies behind these lines.
ABL1 F317L non-phosphorylated: Tyrosine-protein kinase ABL1, non-phosphorylated (ABL1, Homo sapiens, UniProt P00519, F317L)
ABL1 non-phosphorylated: Tyrosine-protein kinase ABL1, non-phosphorylated (ABL1, Homo sapiens, UniProt P00519)
ABL1 phosphorylated: Tyrosine-protein kinase ABL1, phosphorylated (ABL1, Homo sapiens, UniProt P00519)
ABL1 Y253F phosphorylated: Tyrosine-protein kinase ABL1, phosphorylated (ABL1, Homo sapiens, UniProt P00519, Y253F)
ABL1 T315I: Tyrosine-protein kinase ABL1 (ABL1, Homo sapiens, UniProt P00519, T315I)
ABL1 F317I phosphorylated: Tyrosine-protein kinase ABL1, phosphorylated (ABL1, Homo sapiens, UniProt P00519, F317I)
ABL1 H396P phosphorylated: Tyrosine-protein kinase ABL1, phosphorylated (ABL1, Homo sapiens, UniProt P00519, H396P)
ABL1 E255K phosphorylated: Tyrosine-protein kinase ABL1, phosphorylated (ABL1, Homo sapiens, UniProt P00519, E255K)
ABL1 F317I non-phosphorylated: Tyrosine-protein kinase ABL1, non-phosphorylated (ABL1, Homo sapiens, UniProt P00519, F317I)

With `C=CC(=O)N1CCC(C(=O)NCC(=O)N2CCN(c3nc(-c4cnc(N)nc4C(F)F)nc(N4CCOCC4)n3)CC2)CC1` the remaining binding was 90% (ABL1 F317L non-phosphorylated; binding, competition with immobilised ligand; 1 µM).
For `O=C(O)[C@H]1[C@H](Cn2nnc3ccccc3c2=O)CC[C@@H]1C(=O)c1ccc(OCCC2CCOCC2)cc1`, the remaining binding was 80% (ABL1 non-phosphorylated; cell-free assay, competition with immobilised ligand; 1 µM).
`CN(C)c1nccc(-c2cnc3ncccn23)n1` has a remaining binding of 57% (ABL1 phosphorylated; binding; 1 µM).
For `Nc1ncc2c(n1)-c1c([nH]c3ccc(C#CC4CC4)cc13)CCCC2`, the remaining binding was 95% (ABL1 Y253F phosphorylated; binding, competition with immobilised ligand; 1 µM).
With `C[C@@H]1CN(c2cc(-c3n[nH]c4ccc(OC5(C)CC5)cc34)ncn2)C[C@H](C)O1` the remaining binding was 66% (ABL1 Y253F phosphorylated; cell-free assay, competition with immobilised ligand; 0.1 µM).
`C[C@H]1CCN(c2nccc(-c3cnn4ncccc34)n2)C1` has a remaining binding of 82% (ABL1 T315I; binding; 1 µM).
`Cc1cnc(Nc2ccc(C(=O)N3CCC(N4CCCC4)CC3)cc2)nc1-c1cc2ccccc2s1` has a remaining binding of 57% (ABL1 F317I phosphorylated; binding, competition with immobilised ligand; 1 µM).
`CNC(=O)[C@@H]1CC[C@@H](n2c(-c3ccc4cnccc4c3)nc3ccc(C(=O)NCc4cccc(C(N)=O)c4)cc32)C1` has a remaining binding of 100% (ABL1 H396P phosphorylated; binding, competition with immobilised ligand; 1 µM).
With `COc1ncc2cc3ccccc3nc2c1C#N` the remaining binding was 100% (ABL1 non-phosphorylated; cell-free assay, competition with immobilised ligand; 5 µM).
`O=C(Nc1c[nH]nc1C(=O)NC1CCNCC1)c1cc(F)cc(F)c1` gave a remaining binding of 100% (ABL1 E255K phosphorylated; binding, competition with immobilised ligand; 1 µM).
`CN(C)CC#Cc1ccc(OCCCc2sc(N3CCc4cccc(C(=O)Nc5nc6ccccc6s5)c4C3)nc2C(=O)O)c(F)c1` has a remaining binding of 92% (Tyrosine-protein kinase ABL1, phosphorylated (ABL1, Homo sapiens, UniProt P00519, T315I); cell-free assay, competition with immobilised ligand; 1 µM).
`CN(C)c1nccc(-c2cnn3ncccc23)n1` gave a remaining binding of 80% (ABL1 T315I; binding; 1 µM).
For `COc1cnc(Nc2cccc(S(N)(=O)=O)c2)nc1N1CCN(c2ccccc2)C(=O)C1`, the remaining binding was 86% (ABL1 E255K phosphorylated; binding, competition with immobilised ligand; 1 µM).
For `Cc1cnn2ncc(-c3ccnc(N(C)C)n3)c2c1`, the remaining binding was 81% (Tyrosine-protein kinase ABL1 (ABL1, Homo sapiens, UniProt P00519, H396P); binding; 1 µM).
`COc1cc(-c2cn(C3CCc4c(F)cccc4N(CC(F)(F)F)C3=O)nn2)ccc1-n1cnc(C)c1` (centres unmarked) has a remaining binding of 100% (ABL1 phosphorylated; cell-free assay, competition with immobilised ligand; 1 µM).
With `COc1cnc(Nc2cccc(S(N)(=O)=O)c2)nc1N1CCN(c2ccccc2)CC1` the remaining binding was 70% (ABL1 non-phosphorylated; binding, competition with immobilised ligand; 1 µM).
`C[C@@]1(Cc2ccc(C#N)cc2)C(=O)N(c2cc(Cl)cc(Cl)c2)c2ncc(C(=O)NC3(c4nc(C5CCC5)no4)CC3)n21` gave a remaining binding of 94% (ABL1 F317I non-phosphorylated; binding, competition with immobilised ligand; 1 µM).
With `O=C(NCCCN1CCOCC1)c1ccc(Nc2ncc(Cl)c(-c3ccc(Cl)s3)n2)cc1` the remaining binding was 32% (ABL1 H396P phosphorylated; binding, competition with immobilised ligand; 1 µM).
With `O=C(NCC1CCOCC1)c1n[nH]cc1NC(=O)c1c(F)cccc1F` the remaining binding was 90% (Tyrosine-protein kinase ABL1, non-phosphorylated (ABL1, Homo sapiens, UniProt P00519, T315I); binding, competition with immobilised ligand; 1 µM).
`N[C@@H]1CCN(c2nccc(-c3cnn4ncccc34)n2)C1` has a remaining binding of 95% (ABL1 T315I; binding; 1 µM).
The remaining binding of `O=C(c1ccc(Nc2ncc(Cl)c(-c3cc4ccccc4s3)n2)cc1)N1CCC(N2CCCC2)CC1` is reported as 100% (ABL1 F317I phosphorylated; binding, competition with immobilised ligand; 1 µM).
`COc1ccnn2ncc(-c3ccnc(N(C)C)n3)c12` gave a remaining binding of 86% (Tyrosine-protein kinase ABL1 (ABL1, Homo sapiens, UniProt P00519, E255K); binding; 1 µM).
For `O=C(NCc1ncc(C(F)(F)F)cc1Cl)c1ccc2c(c1)C1(CCS(=O)(=O)CC1)[C@H](C1CC1)N2S(=O)(=O)c1ccc(F)cc1`, the remaining binding was 70% (Tyrosine-protein kinase ABL1, phosphorylated (ABL1, Homo sapiens, UniProt P00519, Q252H); cell-free assay, competition with immobilised ligand; 1 µM).
The remaining binding of `C[C@@H](c1ccc(-n2cnc3c(N)ncnc32)cc1)N1CCc2nn(C)c(Cc3ccccc3)c2C1=O` is reported as 70% (ABL1 E255K phosphorylated; binding, competition with immobilised ligand; 0.1 µM).
`CCN1CCN(Cc2ccc(C(=O)Nc3ccc(C)c(Oc4ccc5c(c4)CC(=O)N5)c3)cc2C(F)(F)F)CC1` gave a remaining binding of 1% (ABL1 F317I non-phosphorylated; binding, competition with immobilised ligand; 1 µM).
With `CO[C@H]1CC[C@H](CNc2ccc(S(=O)(=O)NC(=O)c3ccc(N4CCN(CC5=C(c6ccc(Cl)cc6)CC(C)(C)CC5)CC4)cc3Oc3cnc4[nH]ccc4c3)cc2[N+](=O)[O-])CC1` the remaining binding was 83% (Tyrosine-protein kinase ABL1, phosphorylated (ABL1, Homo sapiens, UniProt P00519, F317L); cell-free assay, competition with immobilised ligand; 1 µM).
For `O=C(NCCCN1CCOCC1)c1ccc(Nc2nccc(-c3cc4ccccc4s3)n2)cc1`, the remaining binding was 84% (ABL1 F317I phosphorylated; binding, competition with immobilised ligand; 1 µM).
`F[C@@H]1CCN(c2nccc(-c3cnn4ncccc34)n2)C1` has a remaining binding of 100% (Tyrosine-protein kinase ABL1 (ABL1, Homo sapiens, UniProt P00519, F317L); binding; 1 µM).
With `O=C(c1ccc(Nc2ncc(Cl)c(-c3ccc(Cl)s3)n2)cc1)N1CCC(N2CCCC2)CC1` the remaining binding was 5% (ABL1 Y253F phosphorylated; binding, competition with immobilised ligand; 1 µM).
For `c1cncc(-c2cccc(Nc3nccc(NC4CCCCC4)n3)c2)c1`, the remaining binding was 81% (ABL1 F317L non-phosphorylated; binding, competition with immobilised ligand; 10 µM).
`O=C(c1ccc(Nc2nccc(-c3cc4ccccc4s3)n2)cc1)N1CCC(N2CCCC2)CC1` gave a remaining binding of 13% (ABL1 H396P phosphorylated; binding, competition with immobilised ligand; 1 µM).
`O=C(NC[C@@H]1[C@H]2CN(C(=O)OCc3cc(C(F)(F)F)cc(C(F)(F)F)c3)C[C@@H]12)c1ccc2[nH]nnc2c1` gave a remaining binding of 92% (ABL1 E255K phosphorylated; binding, competition with immobilised ligand; 1 µM).
